Sampled rows, rich in hits. Any-hit rate of the full collection: about 2.6%.
UCH37 DUB inh: human UCH37 deubiquitinating enzyme inhibition | 0.33% of 330,000 active | Q9Y5K5 | inhibition, % (no concentration beside the values) | AID 588478 | purified proteasome/UCH37, Ub-AMC cleavage fluorescence;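 active means mean inhibition over replicate wells above about 20%, limit read from the data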
Target sequence (Q9Y5K5 whole entry, looked up): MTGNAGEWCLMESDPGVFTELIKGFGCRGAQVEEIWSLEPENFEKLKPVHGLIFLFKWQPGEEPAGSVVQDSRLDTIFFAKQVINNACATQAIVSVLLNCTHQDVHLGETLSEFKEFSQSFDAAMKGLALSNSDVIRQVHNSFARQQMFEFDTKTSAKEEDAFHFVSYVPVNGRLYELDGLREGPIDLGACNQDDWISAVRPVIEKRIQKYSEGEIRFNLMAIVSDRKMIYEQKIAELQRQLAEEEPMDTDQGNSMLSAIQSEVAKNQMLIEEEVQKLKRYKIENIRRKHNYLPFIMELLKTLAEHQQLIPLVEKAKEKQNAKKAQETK
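Material: Human UCH37 enzyme supplied as purified proteasome complex | Schedule: 30 min preincubation with enzyme, 25 min cleavage at room temperature | Detection: AMC fluorescence 355/460 nm | Measure: % inhibition of Ub-AMC cleavage fluorescence | Controls: Wells without proteasome as full block, compound-free enzyme plus substrate as uninhibited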
NSD2 inh: NSD2 (human) methyltransferase inhibition; AID 743445; 0.54% of 310,000 active; inhibition, % at 12.5 µM; NSD2 peptide methylation, AlphaScreen, 120 min; O96028; in the data active means inhibition above about 50%
SIRT5 inh: blocks human SIRT5 desuccinylation of peptide; Purified SirT5, succinyl-peptide AMC, trypsin-coupled fluorescence; AID 652115; 1.1% of 330,000 active; Q9NXA8; inhibition, % at 15 µM; in the data active means inhibition above about 15%
FGF22 binding-1: shifts melting point of recombinant human FGF22 | Q9HCT0 | recombinant FGF22 thermal shift, SYPRO orange fluorescence; percent of sucrose octasulfate shift, DMSO zero | activity (Tm shift, normalised), % at 9.99 µM | 1.5% of 340,000 active | AID 651658;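 active means mean Tm shift, scaled 0 neutral to 100 positive control, at about 1.3% or above, every replicate too, limit read from the data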
Target sequence (Q9HCT0 whole entry, looked up): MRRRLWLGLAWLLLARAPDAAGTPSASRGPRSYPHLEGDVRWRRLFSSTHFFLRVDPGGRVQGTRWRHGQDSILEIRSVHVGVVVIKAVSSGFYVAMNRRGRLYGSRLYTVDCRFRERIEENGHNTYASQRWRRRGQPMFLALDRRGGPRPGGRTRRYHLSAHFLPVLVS
Casp6 inh: blocks human caspase-6 cleavage activity | purified caspase-6, Z-VEID-R110 cleavage fluorescence | inhibition, % at 12.5 µM | 0.53% of 350,000 active | AID 686996;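 active means mean inhibition across replicates at least about 35%, with every replicate also reaching that limit, limit read from the data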
FGF22 binding-2: FGF22 (human) binding in thermal shift. shares compounds with FGF22 binding-1. recombinant FGF22 thermal shift, SYPRO orange fluorescence. thermal shift activity, °C (ΔTm) at 38 µM. 2% of 1,000 active;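 active means fitted rise in melting shift crosses a set limit at or below the top valid dose tested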
FGF22 TSA: binds human FGF22 shifting its melting temperature; shares compounds with FGF22 binding-1; Thermal shift assay, SYPRO orange, melting temperature shift; Tm shift (activity), % at 38 µM; 50 tested, under 10 active;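 active means compounds whose fitted dose curve of melting temperature shift rises past a set threshold within the tested doses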
SYPRO no-protein: compound-only SYPRO artifact for FGF22 binders | shares compounds with FGF22 binding-1 | compound-only SYPRO orange thermal shift counter-screen, no protein | AC50, µM (top dose mostly 38 µM) | 2% of 1,000 active | AID 743019;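 active means rising signal whose fitted curve reaches the 0.54 level within the top valid dose, showing a melting point, actives reach about 13 µM in these data; inactive means the rest, including activity in the opposite direction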; further: value is where the raw curve crosses a fixed level and not half-maximal
Hits are given with their value.

For C[C@H](CO)N1C[C@H](C)[C@@H](CN(C)C(=O)Nc2ccccc2)Oc2ccc(NC(=O)CCN3CCOCC3)cc2CC1=O the results were SIRT5 inh inactive, FGF22 binding-1 inactive and Casp6 inh inactive.
Screening CN1CCN(C(=O)C[C@H]2CC[C@@H]3[C@H](COC[C@@H](O)CN3CC3CCCCC3)O2)CC1 returned SIRT5 inh inactive, FGF22 binding-1 inactive and Casp6 inh inactive.
For COc1cccc(NC(=O)N(C)C[C@H]2Oc3cc(C#Cc4ccccc4)ccc3S(=O)(=O)N([C@@H](C)CO)C[C@@H]2C)c1 the results were FGF22 binding-1 inactive.
`CN(C)C(=O)c1cccc(-c2ccccc2[C@@H]2[C@@H](C#N)N(C(=O)C3CCC3)[C@@H]2CO)c1` gave SIRT5 inh inactive and Casp6 inh inactive.
For O=[N+]([O-])c1cccc(S(=O)(=O)Nc2ccc(S(=O)(=O)Nc3nccs3)cc2)c1 the results were UCH37 DUB inh inactive, NSD2 inh inactive, SIRT5 inh inactive, FGF22 binding-1 1.6, Casp6 inh inactive, FGF22 binding-2 inactive and SYPRO no-protein inactive.
`COc1cc(OC)cc(C(=O)Nc2nc3ccc(S(C)(=O)=O)cc3s2)c1` gave UCH37 DUB inh inactive, NSD2 inh inactive, SIRT5 inh inactive, FGF22 binding-1 1.4, Casp6 inh inactive, FGF22 binding-2 inactive and SYPRO no-protein inactive.
`C[C@H](CO)N1C[C@H](C)[C@@H](CN(C)C(=O)Cc2ccncc2)Oc2cc(C3=CCCC3)ccc2S1(=O)=O` gave SIRT5 inh inactive, FGF22 binding-1 inactive and Casp6 inh inactive.
Screening C[C@H](NC(=O)C[C@@H]1CC[C@@H](NC(=O)Nc2ccc3c(c2)OCO3)[C@@H](CO)O1)c1ccccc1 returned SIRT5 inh inactive, FGF22 binding-1 6.9, Casp6 inh inactive, FGF22 binding-2 inactive and SYPRO no-protein inactive.
`COc1cc(CCc2ccccc2)c(C(=O)O)c(O)c1CC=C(C)C` gave FGF22 binding-1 inactive and Casp6 inh inactive.
Screening C[C@@H]1CN([C@@H](C)CO)C(=O)Cc2cc(NC(=O)CCC(F)(F)F)ccc2O[C@H]1CN(C)Cc1ccccc1 returned SIRT5 inh inactive, FGF22 binding-1 inactive and Casp6 inh inactive.
For O=[N+]([O-])c1cccc(S(=O)(=O)Nc2ccc(-c3ccc(N4CCCC4)nn3)cc2)c1 the results were UCH37 DUB inh inactive, NSD2 inh inactive, SIRT5 inh inactive, FGF22 binding-1 1.6, Casp6 inh inactive, FGF22 binding-2 inactive and SYPRO no-protein inactive.
C[C@H](CO)N1C[C@H](C)[C@H](CN(C)C(=O)Nc2ccc(C(F)(F)F)cc2)Oc2ccc(N(C)C)cc2C1=O was read as SIRT5 inh inactive, FGF22 binding-1 inactive and Casp6 inh inactive.
`CC(C)NC(=O)N[C@H]1C=C[C@@H](CC(=O)NCCN2CCCC2)O[C@H]1CO` gave SIRT5 inh inactive, FGF22 binding-1 inactive and Casp6 inh inactive.
For Cc1cc([N+](=O)[O-])cc2ncccc12 the results were UCH37 DUB inh inactive and NSD2 inh inactive.
`O=C(C[C@H]1CC[C@H]2[C@@H](COC[C@H](O)CN2CC2CCOCC2)O1)NCC1CCCCC1` gave SIRT5 inh inactive, FGF22 binding-1 2.4, Casp6 inh inactive, FGF22 binding-2 inactive and SYPRO no-protein inactive.
c1ccc(CNc2nc(-c3ccccc3)nc3ccccc23)cc1 was read as UCH37 DUB inh inactive, NSD2 inh inactive, SIRT5 inh inactive, FGF22 binding-1 inactive and Casp6 inh inactive.
COc1ccc(/C(N)=N/OC(=O)c2ccc([N+](=O)[O-])c(C)c2)cc1OC was read as UCH37 DUB inh inactive, NSD2 inh inactive, SIRT5 inh inactive, FGF22 binding-1 inactive and Casp6 inh inactive.
`COc1cccc(NC(=O)N[C@@H]2CC[C@@H](CC(=O)Nc3ccccc3)O[C@H]2CO)c1` gave SIRT5 inh inactive, FGF22 binding-1 22, Casp6 inh inactive, FGF22 binding-2 inactive and SYPRO no-protein inactive.
Screening O=C(N[C@H]1CC[C@H](CCn2cc(C3CCCCC3)nn2)O[C@H]1CO)c1cccnc1 returned SIRT5 inh inactive, FGF22 binding-1 inactive and Casp6 inh inactive.
`COCC(=O)N(C)C[C@@H]1Oc2cc(C#Cc3ccccc3)ccc2S(=O)(=O)N([C@@H](C)CO)C[C@H]1C` gave SIRT5 inh inactive, FGF22 binding-1 1.6, Casp6 inh inactive, FGF22 binding-2 inactive and SYPRO no-protein inactive.
C[C@@H]1CN([C@@H](C)CO)C(=O)c2cc(NC(=O)Nc3ccc(F)cc3)ccc2O[C@@H](C)CCCCO[C@H]1CN(C)Cc1ccc2c(c1)OCO2 was read as SIRT5 inh inactive, FGF22 binding-1 inactive and Casp6 inh inactive.
`O=C(NN=Cc1ccc(O)cc1)c1ccccc1NS(=O)(=O)c1cccs1` gave UCH37 DUB inh inactive, NSD2 inh inactive, SIRT5 inh inactive, FGF22 binding-1 1.8, Casp6 inh inactive, FGF22 binding-2 inactive and SYPRO no-protein inactive.
Screening CN1CCN(C(=O)C[C@@H]2CC[C@H]3[C@@H](COC[C@H](O)CN3CC3CCCCC3)O2)CC1 returned SIRT5 inh inactive, FGF22 binding-1 24, Casp6 inh inactive, FGF22 binding-2 inactive and SYPRO no-protein inactive.
Screening O=C(CC1SC(=O)NC1=O)Nc1ccc(Cl)cc1 (stereo not given) returned UCH37 DUB inh inactive, NSD2 inh inactive, SIRT5 inh inactive, FGF22 binding-1 6.2, Casp6 inh inactive and SYPRO no-protein inactive.
`CCCN(C)C[C@H]1Oc2cc(-c3ccncc3)ccc2S(=O)(=O)N([C@H](C)CO)C[C@H]1C` gave SIRT5 inh 17, FGF22 binding-1 2.1, Casp6 inh inactive, FGF22 binding-2 inactive and SYPRO no-protein inactive.
For O=C(N[C@@H]1C=C[C@@H](CC(=O)N2CCOCC2)O[C@@H]1CO)c1cccc(F)c1 the results were SIRT5 inh inactive, FGF22 binding-1 inactive and Casp6 inh inactive.
Screening O=C(CN1C(=O)NC2(CCOc3ccccc32)C1=O)Nc1ccc(Br)cc1F (stereo not given) returned UCH37 DUB inh inactive, NSD2 inh inactive, SIRT5 inh inactive, FGF22 binding-1 1.7, Casp6 inh inactive, FGF22 binding-2 inactive and SYPRO no-protein inactive.
